Data: PMC6544545 (Nature microbiology, 2018)

Legend:
E. coli mutant strains = assay: Relative MIC measurement of mutant and evolved strains; assay type: cell-based, Escherichia coli
[1] = test system: E. coli K12 wild-type and antibiotic-resistant strains; assay: Antibiotic-PGLA combination screen; assay type: cell-based, Escherichia coli; details: Loewe additivity, EC90%
Procedure, shortened: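 E. coli K12 BW25113 wild-type and 21 strains adapted to one of 10 antibiotics were tested. Single agents ran as 1.6-fold 8-step dilutions spanning 10.5x below to 2.6x above each strain's MIC, plus dilution series at 7 antibiotic:peptide ratios (7:1 to 1:7). Wells received 5×10^4 cells from overnight culture, then 24 h at 30°C, 300 rpm, OD600. Expected (Loewe) and measured EC90% gave CIr per ratio; CI is the mean of the 7 CIr values.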

[2] = test system: antibiotic-resistant bacteria; assay: Antibiotic MIC in the presence of subinhibitory PGLA; assay type: cell-based, Escherichia coli; details: tetracycline (TET) resistant strain; ½ MIC PGLA (MIC against the wild-type)
Procedure, shortened: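 Each level was tested alone and alongside MIC determination of the antibiotic the strain was adapted to. Growth with peptide alone was scored as growth rate.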

wild-type E. coli = assay: Experimental evolution of resistance followed by MIC measurement; assay type: cell-based, Escherichia coli
[3] = test system: 60 antibiotic-resistant Escherichia coli strains; assay type: cell-based
[4] = test system: antibiotic-resistant E. coli strains; assay: Membrane integrity measurement; assay type: cell-based, Escherichia coli; details: sensitive strains could not grow on medium with 6% bile acid
Procedure, shortened: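 Bile acid sensitivity came from the high-throughput screen in MS medium. About 103 bacteria/ml were pin-inoculated and grown 24 h at 30°C, 300 rpm, with OD600 read once. Resistant strains ran in 4 replicates and wild-type in 12 on the same plate, and growth arrest was scored per well. Strains unable to grow with 6% bile acid were grouped as sensitive.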

CAP18-resistant bacteria = assay: Susceptibility of CAP18-resistant evolved bacteria to antibiotics; assay type: cell-based; details: preliminary results

## O=C1CN(/N=C/c2ccc([N+](=O)[O-])o2)C(=O)N1 [nitrofurantoin]
E. coli mutant strains; ompC mutation inserted into wild-type E. coli
  effect of ompC loss-of function mutation on susceptibility: conferred resistance

## Peptide Glycine-Leucine Amide [PGLA]
E. coli mutant strains; marR mutation in E. coli BW25113 or E. coli ATCC 25922
  susceptibility of the marR single point mutant (marR*): collateral sensitivity
[1]; E. coli K12 wild-type, 0.86<CI<1.14 no interaction
  interaction of PGLA with tetracycline (TET), wild-type strain: no interaction
[1]; TET3, CI≤0.86 synergism
  interaction of PGLA with tetracycline (TET), tetracycline-resistant strain TET3: strong synergism
[2]
  growth rate reduction by the peptide applied alone: 40%
wild-type E. coli; laboratory evolution, 160 generations
  evolution of resistance to the peptide: marginal
wild-type E. coli; laboratory-evolved lines
  cross-resistance between PGLA and ciprofloxacin or tetracycline in evolved lines: no substantial cross-resistance

## bactenecin 5 (RFRPPIRRPPIRPPFYPPFRPPIRPPIFPPIRPPFRPPLGPFP; Bactenecin-5; UniProt P19660 131-173, looked up) [BAC5]
[3]; tobramycin-resistant E. coli strains
  interaction of tobramycin-resistant strains with the peptide: cross-resistance rather than collateral sensitivity

## bile acid
[4]
  percentage of antibiotic-resistant strains more susceptible than the wild-type: 75%

## cecropin P1 [CP1]
[3]; 60 laboratory-evolved antibiotic-resistant E. coli strains
  collateral sensitivity of antibiotic-resistant strains towards the peptide: rarely show collateral sensitivity

## rabbit 18-kDa cationic antimicrobial protein [CAP18]
CAP18-resistant bacteria
  consequence of evolving resistance to the peptide: collateral sensitivity to several conventional antibiotics
